The results in this text go back to ChEMBL document CHEMBL3414543, “Novel series of benzoquinones with high potency against 5-lipoxygenase in human polymorphonuclear leukocytes” (Eur J Med Chem, 2015).

The target of assay [1] is T1, Polyunsaturated fatty acid lipoxygenase ALOX15 (Homo sapiens) (UniProt P16050).
T1 sequence (whole entry): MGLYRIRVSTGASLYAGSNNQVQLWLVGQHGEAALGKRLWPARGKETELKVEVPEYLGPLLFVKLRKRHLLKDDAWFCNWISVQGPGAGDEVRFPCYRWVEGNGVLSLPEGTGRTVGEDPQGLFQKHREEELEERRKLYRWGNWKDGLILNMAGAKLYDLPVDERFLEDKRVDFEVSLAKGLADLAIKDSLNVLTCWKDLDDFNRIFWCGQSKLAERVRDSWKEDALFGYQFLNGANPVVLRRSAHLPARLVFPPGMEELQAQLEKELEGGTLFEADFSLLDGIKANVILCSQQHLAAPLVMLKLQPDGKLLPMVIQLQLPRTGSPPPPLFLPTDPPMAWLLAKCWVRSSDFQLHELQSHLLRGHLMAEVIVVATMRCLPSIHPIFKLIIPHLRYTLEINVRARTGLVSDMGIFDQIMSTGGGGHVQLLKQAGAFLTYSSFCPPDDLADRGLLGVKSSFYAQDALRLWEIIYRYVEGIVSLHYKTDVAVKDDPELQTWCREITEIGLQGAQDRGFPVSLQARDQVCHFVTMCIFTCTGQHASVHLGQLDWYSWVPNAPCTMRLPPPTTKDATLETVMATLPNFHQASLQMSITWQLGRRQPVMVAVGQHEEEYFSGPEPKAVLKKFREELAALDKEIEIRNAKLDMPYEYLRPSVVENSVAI
The experiment in a line: Inhibition of 15-LOX-1 in human blood PMNL assessed as remaining activity by measuring 15-HETE synthesis at 10 uM. The method, boiled down: (§1)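 PMNL isolated from heparinized blood of fasted healthy donors by dextran sedimentation and Nycoprep centrifugation, with hypotonic lysis of erythrocytes. Cells at 5 × 10⁶ in 1 ml PBS pH 7.4 with 1 mg/ml glucose and 1 mM CaCl₂, preincubated 15 min at 37 °C with compound or 0.1% DMSO vehicle, then stimulated 10 min at 37 °C. 12-HETE or 15-HETE formation measured.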

Assay [2] deals with T2, Polyunsaturated fatty acid lipoxygenase ALOX12 (Homo sapiens) (UniProt P18054).
T2 sequence (whole entry): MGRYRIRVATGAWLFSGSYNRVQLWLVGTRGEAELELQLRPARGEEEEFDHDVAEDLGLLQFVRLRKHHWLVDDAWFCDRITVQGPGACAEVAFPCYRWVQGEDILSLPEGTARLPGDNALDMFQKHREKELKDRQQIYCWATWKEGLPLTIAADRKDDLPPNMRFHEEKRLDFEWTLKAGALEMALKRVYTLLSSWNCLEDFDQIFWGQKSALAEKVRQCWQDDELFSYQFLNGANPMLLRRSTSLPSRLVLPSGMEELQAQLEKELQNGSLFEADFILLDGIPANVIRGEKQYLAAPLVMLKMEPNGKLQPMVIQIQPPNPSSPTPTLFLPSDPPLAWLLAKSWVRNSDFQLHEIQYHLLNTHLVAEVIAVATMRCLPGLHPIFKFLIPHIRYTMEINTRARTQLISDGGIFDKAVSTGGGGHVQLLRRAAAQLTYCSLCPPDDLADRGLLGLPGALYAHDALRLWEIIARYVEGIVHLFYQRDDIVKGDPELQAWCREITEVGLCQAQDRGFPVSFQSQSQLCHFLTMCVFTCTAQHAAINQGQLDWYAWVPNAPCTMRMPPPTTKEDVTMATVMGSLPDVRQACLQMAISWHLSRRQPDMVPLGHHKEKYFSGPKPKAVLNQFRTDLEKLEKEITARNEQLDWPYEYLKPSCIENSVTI
Description: Inhibition of 12-LOX in human blood PMNL assessed as remaining activity by measuring 12-HETE synthesis at 10 uM. The method, boiled down:
as §1

Assay [3] deals with T3, Polyunsaturated fatty acid 5-lipoxygenase (Homo sapiens, UniProt P09917).
T3 sequence (P09917 whole entry): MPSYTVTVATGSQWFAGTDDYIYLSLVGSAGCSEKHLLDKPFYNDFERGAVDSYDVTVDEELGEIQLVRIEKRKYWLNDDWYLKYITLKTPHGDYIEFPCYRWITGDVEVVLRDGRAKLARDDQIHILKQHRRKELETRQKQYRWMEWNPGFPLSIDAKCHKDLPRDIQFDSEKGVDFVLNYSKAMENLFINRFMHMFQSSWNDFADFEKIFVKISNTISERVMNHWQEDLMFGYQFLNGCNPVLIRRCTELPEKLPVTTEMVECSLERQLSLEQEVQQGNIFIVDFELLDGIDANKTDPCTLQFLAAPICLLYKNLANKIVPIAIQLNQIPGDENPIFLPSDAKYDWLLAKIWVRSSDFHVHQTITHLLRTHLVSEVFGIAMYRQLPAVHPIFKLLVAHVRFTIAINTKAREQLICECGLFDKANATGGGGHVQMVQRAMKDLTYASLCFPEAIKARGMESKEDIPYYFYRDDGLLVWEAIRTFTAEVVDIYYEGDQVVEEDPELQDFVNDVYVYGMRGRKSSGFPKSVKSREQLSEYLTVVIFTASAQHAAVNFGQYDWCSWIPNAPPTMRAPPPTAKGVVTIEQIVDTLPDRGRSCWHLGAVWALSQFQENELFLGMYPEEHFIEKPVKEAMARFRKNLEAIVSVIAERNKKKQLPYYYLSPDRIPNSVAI
The experiment in a line: Inhibition of 5-LOX in A23187-stimulated human blood PMNL assessed as reduction in lipoxygenase products formation pre-incubated for 15 mins followed by stimulation with A23187 for 10 mins by RP-HPLC based cell based assay. The method, boiled down: (§2)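 Human PMNL (5 × 10⁶ in 1 ml PBS pH 7.4, 1 mg/ml glucose, 1 mM CaCl₂), preincubated 15 min at 37 °C with compound or 0.1% DMSO, then stimulated 10 min at 37 °C with A23187, with or without AA. 5-LO products measured. Values are mean ± S.E. of 3–4 independent experiments. IC₅₀ read graphically from 4–5 concentrations.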

Assay [4] addresses T3, Polyunsaturated fatty acid 5-lipoxygenase. Description: Inhibition of human recombinant 5-LOX expressed in Escherichia coli BL21 incubated for 10 mins in presence of arachidonic acid by RP-HPLC based cell-free assay. The method, boiled down:
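Recombinant human 5-LO, semi-purified from a 40,000 × g lysate supernatant on ATP-agarose, diluted in ice-cold PBS with 1 mM EDTA and 1 mM ATP. Preincubated 10 min at 4 °C with compound or 0.1% DMSO, warmed 30 s at 37 °C, then started with 2 mM CaCl₂ plus 20 µM AA. Reaction 10 min at 37 °C, stopped with cold methanol, products by RP-HPLC. IC₅₀ from 4–5 concentrations.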

The target is the same in assay [5]. The experiment in a line: Inhibition of 5-LOX in A23187-stimulated human blood PMNL assessed as reduction in lipoxygenase products formation in presence of arachidonic acid pre-incubated for 15 mins followed by stimulation with A23187 for 10 mins by RP-HPLC based cell based assay. The method, boiled down: as §2

For the compound `N#C/C(=C\c1ccc(O)c(O)c1)C(=O)OC/C=C/c1ccccc1`, the Activity in assay [1] is 5.2%; in assay [2] it was 0.91%.

For orientation: IC50 means the concentration that inhibits the measured activity by half. Consider `CCCCCCCCCCC1=C(OC)C(=O)C=C(OC)C1=O`, for which the IC50 in assay [3] amounted to 600 nM; in assay [4], 1800 nM; in assay [5], 1700 nM. For the same compound, the Activity in assay [2] came to 144%.

With `CCCCCCCCCCC1=C(O)C(=O)C=C(O)C1=O`, the Activity was 90% in assay [1] and 76% in assay [2]. Further, the IC50 in assay [3] was 2000 nM; in assay [4] it was 180 nM; in assay [5] it was 7100 nM.

For `COC1=CC(=O)C(=O)C(C/C=C(\C)CC/C=C(\C)CCC=C(C)C)=C1OC`, the values for the Activity in assay [1] and in assay [2] were 174% and 211%, respectively. Besides, the figures for the IC50 in assay [3], in assay [4] and in assay [5] were 150 nM, 300 nM and 100 nM, respectively.

As to `CCCCCCCCCCCCC1=C(O)C(=O)C=C(O)C1=O`, the Activity amounted to 65.1% in assay [1] and 90.6% in assay [2]. The IC50 is 4600 nM in assay [3], 170 nM in assay [4] and 3900 nM in assay [5].

For the compound `CCCCCCCCC1=C(OC)C(OC)=CC(=O)C1=O`, the Activity is 102% in assay [1] and 59.3% in assay [2]. Also, the IC50 in assay [3] amounted to 380 nM; in assay [4] it was 330 nM; in assay [5], 820 nM.

In the case of `CCCCCCCCCCCC1=C(OC)C(=O)C=C(OC)C1=O`, the Activity in assay [1] amounted to 93.4%; in assay [2], 161%. Moreover, the figures for the concentration for half-maximal inhibition (IC50) in assay [3], in assay [4] and in assay [5] were 200 nM, 930 nM and 590 nM, respectively.

For `CCCCCCCCCCCC1=C(O)C(=O)C=C(OC)C1=O` [5-O-METHYLEMBELIN], the Activity was determined as 131% in assay [1] and 138% in assay [2]. In addition, the IC50 in assay [3] amounted to 680 nM; in assay [4], 3800 nM; in assay [5], 1300 nM.

In the case of `CCCCCCCCC1=C(OC)C(=O)C=C(OC)C1=O`, the Activity in assay [1] worked out at 123%; in assay [2], 89.6%. For the same compound, the IC50 came to 320 nM in assay [3], 1200 nM in assay [4] and 570 nM in assay [5].

In the case of `CCCCCCCCCCCCCCCC1=C(O)C(=O)C=C(OC)C1=O`, the Activity came out at 103% in assay [1] and 92.8% in assay [2]. For the same compound, the IC50 in assay [3] worked out at 390 nM; in assay [4], 270 nM; in assay [5], 860 nM.

Consider `COC1=CC(=O)C(=O)C(C/C=C(\C)CCC=C(C)C)=C1OC`, for which the Activity in assay [1] was found to be 125%; in assay [2], 72.8%. Moreover, the IC50 in assay [3] amounted to 380 nM; in assay [4] it was 600 nM; in assay [5] it was 390 nM.

On to `COC1=CC(=O)C(O)=C(C/C=C(\C)CC/C=C(\C)CCC=C(C)C)C1=O`, for which the Activity in assay [1] turned out to be 122%; in assay [2], 108%. Also, the results for the 50% inhibitory concentration (IC50) in assay [3], in assay [4] and in assay [5] were 1900 nM, 5600 nM and 2400 nM, respectively.

On to `CCCCCCCCCCC1=C(O)C(=O)C=C(OC)C1=O`, for which the values for the Activity in assay [1] and in assay [2] were 123% and 122%, respectively. Further, the IC50 in assay [3] turned out to be 590 nM; in assay [4], 4300 nM; in assay [5] it was 2700 nM.

For `CCCCCCCCCCCCCCC1=C(OC)C(=O)C=C(OC)C1=O`, the Activity was 116% in assay [1] and 84.5% in assay [2]. Also, the IC50 in assay [3] is 290 nM; in assay [4], 210 nM; in assay [5] it was 1400 nM.

Take `CCCCCCC1=C(OC)C(OC)=CC(=O)C1=O`: the Activity in assay [1] amounted to 91.7%; in assay [2], 18.6%. Further, the half-maximal inhibitory concentration (IC50) was 330 nM in assay [3], 2600 nM in assay [4] and 990 nM in assay [5].

Turning to `CCCCCCCCCCCCC1=C(O)C(=O)C=C(OC)C1=O`, the Activity in assay [1] came to 116%; in assay [2], 148%. Further, the IC50 in assay [3] came to 560 nM; in assay [4], 740 nM; in assay [5], 1100 nM.

With `CCCCCCCCCCCCCC1=C(O)C(=O)C=C(OC)C1=O` [Sorgoleone-364], the Activity amounted to 88.1% in assay [1] and 73.2% in assay [2]. In addition, the IC50 in assay [3] is 770 nM; in assay [4], 920 nM; in assay [5] it was 2300 nM.

For the compound `CCCCCCCCCCCCCC1=C(O)C(=O)C=C(O)C1=O` [Rapanone], the Activity was determined as 124% in assay [1] and 84.3% in assay [2]. For the same compound, the IC50 in assay [3] is 2500 nM; in assay [4] it was 220 nM; in assay [5] it was 4700 nM.

In the case of `COC1=CC(=O)C(OC)=C(C/C=C(\C)CCC=C(C)C)C1=O`, the figures for the Activity in assay [1] and in assay [2] were 127% and 90.3%, respectively. The IC50 amounted to 450 nM in assay [3], 3300 nM in assay [4] and 1600 nM in assay [5].

For `CCCCCCCCCCCCCC1=C(OC)C(=O)C=C(OC)C1=O`, the Activity in assay [1] was 84.1%; in assay [2], 58.8%. In addition, the values for the IC50 in assay [3], in assay [4] and in assay [5] were 230 nM, 260 nM and 310 nM, respectively.

As to `CCCCCCCCCCCCCCC1=C(OC)C(OC)=CC(=O)C1=O`, the Activity in assay [1] was found to be 139%; in assay [2], 87.3%. The half-maximal inhibitory concentration (IC50) in assay [3] came to 120 nM; in assay [4] it was 40 nM; in assay [5], 90 nM.

In the case of `COC1=CC(=O)C(OC)=C(C/C=C(\C)CC/C=C(\C)CCC=C(C)C)C1=O`, the Activity was determined as 136% in assay [1] and 139% in assay [2]. Besides, the IC50 in assay [3] amounted to 310 nM; in assay [4], 1700 nM; in assay [5], 1200 nM.

With `CCCCCCCCCCCCCCC1=C(O)C(=O)C=C(O)C1=O`, the Activity was 139% in assay [1] and 101% in assay [2]. Also, the half-inhibitory concentration (IC50) in assay [3] turned out to be 3100 nM; in assay [4], 170 nM; in assay [5] it was 5100 nM.
